Converted amounts (≈) assume the structure as drawn.
Legend:
Streptococcus pneumoniae = assay: Antibacterial activity against Streptococcus pneumoniae D39 after 18 hrs by broth microdilution method; assay type: functional; details: D39, 18 h
How it was run: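 CLSI broth microdilution with 2-fold dilutions from 0.06 to 64 μg/mL. Cation-adjusted Mueller–Hinton broth with 2.5% lysed horse blood, inoculum 5 × 10^5 CFU/mL, grown at 35 °C for 18 h in 5% CO2. MIC is the lowest concentration showing no visible growth.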

Enterococcus faecalis = assay: Antibacterial activity against Enterococcus faecalis ATCC 29212 after 18 hrs by broth microdilution method; assay type: functional; details: ATCC 29212, 18 h
How it was run: (§1)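 CLSI broth microdilution with serial 2-fold dilutions from 0.06 to 64 μg/mL. Cation-adjusted Mueller–Hinton broth, inoculum 5 × 10^5 CFU/mL, incubated at 35 °C for 18 h. MIC taken as the lowest concentration with no visible growth.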

Escherichia coli = assay: Antibacterial activity against Escherichia coli C7 after 18 hrs by broth microdilution method; assay type: functional; details: C7, 18 h
Staphylococcus aureus = assay: Antibacterial activity against Staphylococcus aureus CIP54.146 after 18 hrs by broth microdilution method; assay type: functional; details: CIP54.146, 18 h; how it was run: as §1
[1] = biological target: T1, Enoyl-[acyl-carrier-protein] reductase [NADH] FabI (Escherichia coli K-12, UniProt P0AEK4); assay: Inhibition of Escherichia coli FabI using crotonoyl-CoA as substrate preincubated for 90 mins
T1 sequence (P0AEK4 whole entry): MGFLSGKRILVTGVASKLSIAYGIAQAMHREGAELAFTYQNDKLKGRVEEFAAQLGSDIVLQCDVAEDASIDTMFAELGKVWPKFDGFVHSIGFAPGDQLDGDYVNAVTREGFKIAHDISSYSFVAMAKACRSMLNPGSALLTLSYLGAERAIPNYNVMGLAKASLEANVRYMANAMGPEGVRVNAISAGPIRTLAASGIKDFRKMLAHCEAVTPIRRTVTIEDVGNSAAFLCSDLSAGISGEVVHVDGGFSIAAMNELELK
How it was run: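 Recombinant C-terminal 6-His-tagged E. coli FabI (40 nM) in 50 mM Hepes pH 7.5, 100 μM DTT, 0.006% Triton X-100. Enzyme preincubated with 20 μM NADH, 10 μM NAD+ and inhibitor in DMSO for 90 min at room temperature. Reaction started with 50 μM crotonoyl-CoA. 6–10 concentrations; IC50 by Langmuir fit.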

[2] = Cytotoxicity against human HepG2 cells; assay type: cell-based; details: read-out: ED50 (the source's name)
[3] = biological target: T2, Enoyl-[acyl-carrier-protein] reductase [NADPH] FabI (Staphylococcus aureus, UniProt Q6GI75); assay: Inhibition of Staphylococcus aureus recombinant FabI using trans-2-octenoyl N-acetylcysteamine thioester as substrate preincubated for 60 mins
T2 sequence (Q6GI75 whole entry): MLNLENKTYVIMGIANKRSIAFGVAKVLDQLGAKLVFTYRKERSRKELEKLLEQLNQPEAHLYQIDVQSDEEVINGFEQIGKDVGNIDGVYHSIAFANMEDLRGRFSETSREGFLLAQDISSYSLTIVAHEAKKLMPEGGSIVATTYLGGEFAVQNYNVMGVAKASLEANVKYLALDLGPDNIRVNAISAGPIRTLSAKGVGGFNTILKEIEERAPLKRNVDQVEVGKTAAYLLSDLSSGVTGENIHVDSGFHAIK
How it was run: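 Recombinant S. aureus FabI (2 nM) in 50 mM ADA pH 6.5, 1 mM DTT, 0.006% Triton X-100, 50 mM NaCl. Preincubated 60 min at room temperature with 40 μM NADPH, 10 μM NADP+ and inhibitor in DMSO. Reaction started with 100 μM t-o-NAC. Inhibition versus untreated samples; IC50 by Langmuir fit.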

MIC (Streptococcus pneumoniae) [µg/mL] | MIC (Enterococcus faecalis) [µg/mL] | MIC (Escherichia coli) [µg/mL] | MIC (Staphylococcus aureus) [µg/mL] | IC50 [1] [nM] | IC50 [3] [nM] | Compound | CC50 [2] [µg/mL]
16 (≈ 58.3 µM) | 16 (≈ 58.3 µM) | 1 (≈ 3.65 µM) | 0.062 (≈ 0.226 µM) | 110 | – | CCc1ccc(Oc2ccc(C(C)=O)cc2F)c(O)c1 | –
16 (≈ 53.3 µM) | > 32 | 4 (≈ 13.3 µM) | 0.062 (≈ 0.206 µM) | – | 48 | CCc1ccc(Oc2ccc(C(=O)CCCO)cc2)c(O)c1 | 16 (≈ 53.3 µM)
> 32 | > 32 | 8 (≈ 22.3 µM) | 1 (≈ 2.79 µM) | – | 28 | CCc1ccc(Oc2ccc(C(=O)N3CCNC(=O)C3)cc2F)c(O)c1 | > 32
> 64 | > 32 | 4 (≈ 17.1 µM) | 0.25 (≈ 1.07 µM) | 590 | – | CCc1ccc(Oc2cccc(F)n2)c(O)c1 | –
> 32 | > 32 | > 32 | 16 (≈ 56.1 µM) | 44000 | – | CCCc1ccc(Oc2cccc(NC(C)=O)c2)c(O)c1 | –
> 32 | > 32 | > 32 | 4 (≈ 10.3 µM) | 6100 | – | CCc1ccc(Oc2ccc(N3CC(CNC(C)=O)OC3=O)cc2F)c(O)c1 (centres undefined) | –
> 32 | > 32 | 16 (≈ 73 µM) | 4 (≈ 18.2 µM) | 3500 | – | Cc1ccc(Oc2cccc(F)n2)c(O)c1 | –
> 32 | > 32 | 16 (≈ 42.3 µM) | 0.25 (≈ 0.661 µM) | 380 | – | CCc1ccc(Oc2ccc(S(=O)(=O)CCC3OCCO3)cc2)c(O)c1 | –
> 64 | > 32 | 4 (≈ 13.9 µM) | 0.25 (≈ 0.87 µM) | – | – | Oc1cc(CC(F)(F)F)ccc1Oc1cccc(F)n1 | –
> 32 | > 32 | 1 (≈ 3.22 µM) | 0.25 (≈ 0.806 µM) | 140 | – | CCc1ccc(Oc2ccc(S(C)(=O)=O)cc2F)c(O)c1 | –
> 32 | > 32 | > 32 | 4 (≈ 17 µM) | 29000 | – | OCc1ccc(Oc2cccc(F)n2)c(O)c1 | –
> 32 | > 32 | > 32 | 4 (≈ 12.7 µM) | 6900 | – | Oc1cc(CCCn2cncn2)ccc1Oc1cccc(F)n1 | –
> 32 | > 32 | 4 (≈ 17.4 µM) | 0.25 (≈ 1.09 µM) | 160 | – | CCc1ccc(Oc2ccccc2N)c(O)c1 | –
> 32 | > 32 | 16 (≈ 45 µM) | 0.25 (≈ 0.703 µM) | 1200 | – | CCc1ccc(Oc2ccc(S(=O)(=O)NCCO)cc2F)c(O)c1 | –
> 32 | > 32 | 16 (≈ 54.7 µM) | 0.25 (≈ 0.855 µM) | 810 | – | CCc1ccc(Oc2ccc(S(C)(=O)=O)cc2)c(O)c1 | –
64 (≈ 267 µM) | > 32 | 0.25 (≈ 1.04 µM) | 0.25 (≈ 1.04 µM) | 550 | – | Oc1cc(Cl)ccc1Oc1cccc(F)n1 | –
> 32 | > 32 | 16 (≈ 64.2 µM) | 4 (≈ 16 µM) | 14000 | – | COCc1ccc(Oc2cccc(F)n2)c(O)c1 | –
16 (≈ 54.2 µM) | > 32 | 8 (≈ 27.1 µM) | 8 (≈ 27.1 µM) | 6500 | – | Cc1ccc(-c2ccc(Oc3cccc(F)n3)c(O)c2)cc1 | –
> 32 | > 32 | 0.25 (≈ 0.995 µM) | 0.062 (≈ 0.247 µM) | – | 13 | CCc1cc(O)c(Oc2cccnc2F)cc1F | –
> 32 | > 32 | > 32 | > 32 | – | > 100000 | CCc1cc(O)c(Oc2ccc[nH]c2=O)cc1F | –
16 (≈ 52.7 µM) | > 32 | > 32 | 1 (≈ 3.3 µM) | 14000 | – | CCc1ccc(Oc2ccc(/C(C)=N/OC)cc2F)c(O)c1 | –
64 (≈ 259 µM) | > 32 | 4 (≈ 16.2 µM) | 0.25 (≈ 1.01 µM) | – | – | CCCc1ccc(Oc2cccc(F)n2)c(O)c1 | –

MIC (Streptococcus pneumoniae) [µg/mL] | MIC (Enterococcus faecalis) [µg/mL] | MIC (Escherichia coli) [µg/mL] | MIC (Staphylococcus aureus) [µg/mL] | IC50 [1] [nM] | IC50 [3] [nM] | Compound | CC50 [2] [µg/mL]
> 32 | > 32 | 16 (≈ 55.9 µM) | 4 (≈ 14 µM) | 5200 | – | Oc1cc(Cn2cncn2)ccc1Oc1cccc(F)n1 | –
> 32 | > 32 | 16 (≈ 52.8 µM) | 1 (≈ 3.3 µM) | 3400 | – | Oc1cc(C(O)C(F)(F)F)ccc1Oc1cccc(F)n1 (centres undefined) | –
64 (≈ 225 µM) | > 32 | 1 (≈ 3.52 µM) | 0.25 (≈ 0.88 µM) | 120 | – | Oc1cc(Br)ccc1Oc1cccc(F)n1 | –
> 32 | > 32 | 0.25 (≈ 1.01 µM) | 0.5 (≈ 2.01 µM) | – | 56 | CCc1cc(O)c(Oc2cccnc2N)cc1F | –
> 32 | > 32 | > 32 | > 32 | – | 21000 | CCc1cc(OC)c(Oc2ccc(C(N)=O)cc2F)cc1F | > 32
> 32 | > 32 | 4 (≈ 10.6 µM) | 0.25 (≈ 0.664 µM) | – | – | CCc1cc(O)c(Oc2ccc(C(=O)N3CCNC(=O)C3)cc2F)cc1F | > 32
> 32 | > 32 | 4 (≈ 15.5 µM) | 0.25 (≈ 0.968 µM) | 230 | – | CCCc1ccc(Oc2ccc(OC)cc2)c(O)c1 | –
16 (≈ 65.8 µM) | > 32 | 16 (≈ 65.8 µM) | 1 (≈ 4.11 µM) | 42000 | – | CCc1ccc(Oc2cc(C)ccc2N)c(O)c1 | –
> 32 | > 32 | 8 (≈ 26 µM) | 1 (≈ 3.25 µM) | – | 82 | CCc1cc(O)c(Oc2ccc(C(=O)NC)cc2F)cc1F | > 32
8 (≈ 29.1 µM) | 32 (≈ 116 µM) | 1 (≈ 3.63 µM) | 0.062 (≈ 0.225 µM) | – | 31 | CCc1cc(O)c(Oc2ccc(C#N)cc2F)cc1F | 16 (≈ 58.1 µM)
> 32 | > 32 | 4 (≈ 15.3 µM) | 1 (≈ 3.83 µM) | 570 | – | CC(C)Cc1ccc(Oc2cccc(F)n2)c(O)c1 | –
> 32 | > 32 | > 32 | 4 (≈ 16.4 µM) | 112000 | – | CCc1ccc(Oc2ccccc2NC)c(O)c1 | –
> 32 | > 32 | 1 (≈ 3.21 µM) | 0.25 (≈ 0.803 µM) | 860 | – | CCc1ccc(Oc2ccc(S(N)(=O)=O)cc2F)c(O)c1 | –
16 (≈ 45.3 µM) | > 32 | 4 (≈ 11.3 µM) | 0.062 (≈ 0.175 µM) | 240 | – | CCCNS(=O)(=O)c1ccc(Oc2ccc(CC)cc2O)c(F)c1 | –
> 32 | > 32 | 16 (≈ 45.5 µM) | 1 (≈ 2.85 µM) | 2300 | – | CCc1ccc(Oc2ccc(NS(=O)(=O)C3CC3)cc2F)c(O)c1 | –
> 32 | > 32 | 16 (≈ 61.9 µM) | 1 (≈ 3.87 µM) | 3100 | – | CCCc1ccc(Oc2cccc(OC)c2)c(O)c1 | –
32 (≈ 128 µM) | 32 (≈ 128 µM) | 0.25 (≈ 0.999 µM) | 0.031 (≈ 0.124 µM) | – | 8 | CCc1cc(O)c(Oc2ccccc2F)cc1F | 16 (≈ 63.9 µM)
> 32 | > 32 | 16 (≈ 56.1 µM) | 1 (≈ 3.51 µM) | – | – | Oc1cc(C(F)=C(F)F)ccc1Oc1cccc(F)n1 | –
> 32 | > 32 | > 32 | 8 (≈ 27.2 µM) | – | 180 | CCc1cc(O)c(Oc2ccc(C(=O)O)cc2F)cc1F | > 32
> 32 | > 32 | > 32 | 16 (≈ 56.1 µM) | 56000 | – | Oc1cc(Cn2ccnc2)ccc1Oc1cccc(F)n1 | –
16 (≈ 55.3 µM) | > 32 | 16 (≈ 55.3 µM) | 0.25 (≈ 0.864 µM) | 850 | – | CCCNc1ccc(Oc2ccc(CC)cc2O)c(F)c1 | –
> 32 | > 32 | 16 (≈ 38.4 µM) | 0.25 (≈ 0.6 µM) | 150 | – | CCc1ccc(Oc2ccc(S(=O)(=O)NCCc3ccccn3)cc2F)c(O)c1 | –

Compound | MIC (Streptococcus pneumoniae) [µg/mL] | MIC (Enterococcus faecalis) [µg/mL] | MIC (Escherichia coli) [µg/mL] | MIC (Staphylococcus aureus) [µg/mL] | IC50 [1] [nM] | IC50 [3] [nM] | CC50 [2] [µg/mL]
Oc1cc(Cl)ccc1Oc1ccc(Cl)cc1Cl [TRICLOSAN] | 8 (≈ 27.6 µM) | 2 (≈ 6.91 µM) | 0.125 (≈ 0.432 µM) | 0.031 (≈ 0.107 µM) | – | – | 2 (≈ 6.91 µM)
CCc1ccc(Oc2ccc(NCCCO)cc2F)c(O)c1 | > 32 | > 32 | 16 (≈ 52.4 µM) | 0.25 (≈ 0.819 µM) | 1000 | – | –

— ChEMBL document CHEMBL2176870 (J Med Chem, 2012)
